Results gathered from unrelated publications.
Each line is one published result; the experiments were not run side by side.
Target: Serine/threonine-protein kinase OSR1 (OXSR1, Homo sapiens, UniProt O95747)

SMILES | assay | test system | conditions | endpoint | result
Cc1ccc(Nc2nccc(N(C)c3ccc4c(C)n(C)nc4c3)n2)cc1S(N)(=O)=O | enzyme activity, inhibitor |  | 0.5 µM | remaining activity | 103%
COc1ccc2c(O[C@@H]3C[C@H]4C(=O)N[C@]5(C(=O)O)CC5/C=C\CCCCC[C@H](NC(=O)OC5CCCC5)C(=O)N4C3)cc(-c3csc(NC(=O)C(C)C)n3)nc2c1C (stereo partly shown) | cell-free assay, competition with immobilised ligand |  | 1 µM | remaining binding | 82%
Cn1c2c(Cl)c(Cl)ccc2c2cn[nH]c(=O)c21 | thermal stability, DSF |  | 10 µM | ΔTm | -0.2 °C
COc1cc(Nc2c(C#N)cnc3cc(OCCCN4CCN(C)CC4)c(OC)cc23)c(Cl)cc1Cl | cell-free assay |  | 0.5 µM | remaining signal | 100%
COc1cc(Nc2cnc(C#N)c(O[C@H](C)CN(C)C)n2)ncc1-c1cnn(C)c1 | enzyme activity, inhibitor, radiometric |  | 1 µM | remaining activity | 115%
Cc1c(NC(=O)c2cc(C(N)=O)nc3cc(F)ccc23)c(C(F)(F)F)nn1Cc1ccc(C(C)(C)C)cc1 | cell-free assay, competition with immobilised ligand |  | 1 µM | remaining binding | 100%
CCN1CCN(Cc2ccc(NC(=O)c3ccc(C)c(Oc4ccnc5[nH]ccc45)c3)cc2C(F)(F)F)CC1 | target engagement in cells, inhibitor, chemoproteomics | Huh-7 | 1 µM | inhibition | -64.3%
c1ccc(CNc2nc(N3CCOc4ccccc43)nc3c2CCCC3)cc1 | target engagement in cells, inhibitor, chemoproteomics |  | 20 mM | inhibition | -9%
Cn1c2c(c3ccc(Cl)c(Cl)c31)C(C#N)C1(CCCC1)NC2=O (stereo not shown) | thermal stability, DSF |  | 10 µM | ΔTm | -0.1 °C
CC(C)(O)[C@H]1CC[C@H](Nc2ccc3ncc(-c4cccc(C(F)(F)F)c4)n3n2)CC1 | enzyme activity, inhibitor |  | 1 µM | remaining activity | 102%
COCCOc1nc(-c2ccc(Cl)nc2)nc2c1CN(C(=O)c1ncn3ccccc13)CC2 | cell-free assay, competition with immobilised ligand |  | 0.1 µM | remaining binding | 100%
Cn1c2c(c3ccc(Cl)c(Cl)c31)C(C#N)C1(CCNCC1)NC2=O (racemic) | thermal stability, DSF |  | 10 µM | ΔTm | -0.1 °C
Cn1cc(Cl)c2c(Oc3c(F)cc(Nc4cc(Cl)nc(N)n4)cc3F)ccnc21 | cell-free assay, competition with immobilised ligand |  | 0.1 µM | remaining binding | 93%
N#CC1c2c([nH]c3c(Cl)c(Cl)ccc23)C(=O)NC12CCCCC2 (racemic) | thermal stability, DSF |  | 10 µM | ΔTm | 0.1 °C
COc1cccc2c(NCc3ccccc3)nc(-n3c(N)nc4ccccc43)nc12 | target engagement in cells, inhibitor, chemoproteomics |  | 20 mM | inhibition | -6.6%
O=C1NC(=O)c2cc(Nc3ccc(F)cc3)c(Nc3ccc(F)cc3)cc21 | cell-free assay |  | 0.5 µM | remaining signal | 101%
N#CC1(c2ccccn2)CCN(Cc2cc(C(=O)N3CCCC3)c(=O)n3ccccc23)CC1 | cell-free assay, competition with immobilised ligand |  | 1 µM | remaining binding | 100%
Cc1sc(C(=O)NC2COC2)cc1-n1cc(NC(=O)Nc2c(F)cccc2Cl)cn1 | enzyme activity, inhibitor |  | 10 µM | remaining activity | 127%
C[C@@H]1CCN(C(=O)CC#N)C[C@@H]1N(C)c1ncnc2[nH]ccc12 | cell-free assay, inhibitor |  | 0.5 µM | remaining signal | 98.2%
CCCCN(CCCC)C(=O)CN1C[C@H](c2cc(OC)c3c(c2)OCO3)[C@@H](C(=O)O)[C@@H]1CC(C)(C)CCC | cell-free assay, competition with immobilised ligand |  | 1 µM | remaining binding | 89.5%
CCN1CCC2(CC1)NC(=O)c1c(c3ccc(Cl)c(Cl)c3n1C)C2C#N (racemic) | thermal stability, DSF |  | 10 µM | ΔTm | 0 °C
CCc1ccccc1C(=O)Nc1n[nH]c2c(C)c(F)c(C3C(C#N)=C(C)N(C)C(C)=C3C#N)cc12 | cell-free assay, competition with immobilised ligand |  | 1 µM | remaining binding | 100%
FC(F)(F)Oc1cccc(-c2cnc3ccc(-c4ccncc4)nn23)c1 | enzyme activity, inhibitor, radiometric |  | 5 µM | activity vs control | 104%
CC1(C)NC(=O)c2[nH]c3c(Cl)c(Cl)ccc3c2C1C#N (stereo not shown) | thermal stability, DSF |  | 10 µM | ΔTm | -0.1 °C
Cc1cc(NC(=O)c2cccc(S(F)(F)(F)(F)F)c2)cc(-n2ccn3nc(-c4cccnc4)cc23)c1 | cell-free assay, competition with immobilised ligand |  | 1 µM | remaining binding | 100%
